Measurements reported in ChEMBL document CHEMBL1156008, “Synthesis of novel isoluminol probes and their use in rapid bacterial assays” (Bioorg Med Chem Lett, 2009).
The source made the active and inactive calls. The calls are words filed in the database; no cut-off is given here.

Key:
Escherichia coli [1] = experiment: Binding affinity to Escherichia coli ATCC 47076 membrane surface measured after fourth washout with buffer by fluorescence assay; format: functional, organism-based
Procedure, shortened: (§1)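 Cell pellets were exposed to peptide-isoluminol probe in pH 6.4 phosphate buffer (0.01 M, 0.1 ionic strength). Probe remaining on cells was then tracked through repeated buffer wash cycles by fluorescence at ex 360/em 430 nm.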

Salmonella typhimurium [2] = experiment: Binding affinity to Salmonella Typhimurium ATCC 14028 membrane surface measured after fourth washout with buffer by fluorescence assay; format: functional, organism-based; conditions: Salmonella enterica subsp. enterica serovar Typhimurium; procedure, shortened: as §1
Lactococcus lactis [3] = experiment: Binding affinity to Lactococcus lactis subsp. lactis C2 ATCC 11454 membrane surface measured after second washout with buffer by fluorescence assay; format: functional
Procedure, shortened: (§2)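 L. lactis C2 grown 18 h at 27 °C in M17 (4% v/v inoculum). 200 µl culture, in triplicate, pelleted (9000g, 2 °C, 10 min); supernatant background subtracted. Pellet resuspended in peptide-isoluminol probe (DMF, diluted in pH 6.4 phosphate buffer, 0.01 M, 0.1 ionic strength) for 10 min at 27 °C. Fluorescence read at ex 360/em 430 nm, then repeated centrifugation/buffer washes; fraction retained calculated.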

Lactococcus lactis [4] = experiment: Binding affinity to Lactococcus lactis subsp. lactis C2 ATCC 11454 membrane surface by fluorescence assay; format: functional; procedure, shortened: as §2
Lactococcus lactis [5] = experiment: Binding affinity to Lactococcus lactis subsp. lactis C2 ATCC 11454 membrane surface measured after first washout with buffer by fluorescence assay; format: functional; procedure, shortened: as §2
Staphylococcus aureus [6] = experiment: Binding affinity to Staphylococcus aureus ATCC 25923 membrane surface measured after second washout with buffer by fluorescence assay; format: functional, organism-based; procedure, shortened: as §1
Salmonella typhimurium [7] = experiment: Binding affinity to Salmonella Typhimurium ATCC 14028 membrane surface by fluorescence assay; format: functional, organism-based; conditions: Salmonella enterica subsp. enterica serovar Typhimurium; procedure, shortened: as §1
Escherichia coli [8] = experiment: Binding affinity to Escherichia coli ATCC 47076 membrane surface measured after second washout with buffer by fluorescence assay; format: functional, organism-based; procedure, shortened: as §1
Salmonella typhimurium [9] = experiment: Binding affinity to Salmonella Typhimurium ATCC 14028 membrane surface measured after second washout with buffer by fluorescence assay; format: functional, organism-based; conditions: Salmonella enterica subsp. enterica serovar Typhimurium; procedure, shortened: as §1
Escherichia coli [10] = experiment: Binding affinity to Escherichia coli ATCC 47076 membrane surface by fluorescence assay; format: functional, organism-based; procedure, shortened: as §1
Staphylococcus aureus [11] = experiment: Binding affinity to Staphylococcus aureus ATCC 25923 membrane surface by fluorescence assay; format: functional, organism-based; procedure, shortened: as §1

SMILES	Activity (Escherichia coli [1])	Activity (Salmonella typhimurium [2])	Activity (Lactococcus lactis [3])	Activity (Lactococcus lactis [4]) [%]	Activity (Lactococcus lactis [5])	Activity (Staphylococcus aureus [6])	Activity (Salmonella typhimurium [7]) [%]	Activity (Escherichia coli [8])	Activity (Salmonella typhimurium [9])	Activity (Escherichia coli [10]) [%]	Activity (Staphylococcus aureus [11]) [%]
CCN(CCCCCCNC(=O)COCC(=O)N[C@@H](CCCCN)C(=O)N[C@@H](CCCCN)C(=O)N[C@@H](CCCCN)C(=O)O)c1ccc2c(=O)[nH][nH]c(=O)c2c1	Active	Active	10%	34	23%	–	–	–	–	–	–
CCN(CCCCCCNC(=O)COCC(=O)NC(CCC(=O)O)C(=O)NC(CCC(=O)O)C(=O)O)c1ccc2c(=O)[nH][nH]c(=O)c2c1 (centres undefined)	–	–	Active	15	Active	Active	15	Active	Active	15	15
